According to ChEMBL document CHEMBL5244228, “Novel linked butanolide dimer compounds increase adiponectin production during adipogenesis in human mesenchymal stem cells through peroxisome proliferator-activated receptor γ modulation” (Eur J Med Chem, 2020):
The source made the active and inactive calls. The calls are words filed in the database; no cut-off is given here.

Key:
[1] = target: T1, Peroxisome proliferator-activated receptor alpha (Homo sapiens) (UniProt Q07869); assay: Displacement of Fluormone Pan-PPAR Green from GST-tagged human PPAR-alpha ligand binding domain at 10 uM by LanthaScreen TR-FRET competitive binding assay
T1 sequence (whole entry): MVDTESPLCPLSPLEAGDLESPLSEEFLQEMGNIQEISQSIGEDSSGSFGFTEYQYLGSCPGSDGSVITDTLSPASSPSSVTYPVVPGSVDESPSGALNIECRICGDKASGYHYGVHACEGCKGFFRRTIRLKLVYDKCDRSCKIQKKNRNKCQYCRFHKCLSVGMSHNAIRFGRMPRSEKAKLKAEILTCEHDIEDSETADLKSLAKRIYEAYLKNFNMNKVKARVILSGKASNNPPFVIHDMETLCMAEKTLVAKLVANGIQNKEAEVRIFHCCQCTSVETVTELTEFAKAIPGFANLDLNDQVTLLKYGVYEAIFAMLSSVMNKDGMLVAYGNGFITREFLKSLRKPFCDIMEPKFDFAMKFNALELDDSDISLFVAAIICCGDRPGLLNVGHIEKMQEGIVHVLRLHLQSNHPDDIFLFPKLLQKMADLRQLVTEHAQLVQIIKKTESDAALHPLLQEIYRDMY
Outline: (§1)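 TR-FRET competitive binding run with a LanthaScreen kit, following a previously described protocol; values read on a plate reader.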

[2] = target: T2, Peroxisome proliferator-activated receptor gamma (Homo sapiens) (UniProt P37231); assay: Displacement of Fluormone Pan-PPAR Green from GST-tagged human PPAR-gamma ligand binding domain at 10 uM by LanthaScreen TR-FRET competitive binding assay; outline: as §1
T2 sequence (whole entry): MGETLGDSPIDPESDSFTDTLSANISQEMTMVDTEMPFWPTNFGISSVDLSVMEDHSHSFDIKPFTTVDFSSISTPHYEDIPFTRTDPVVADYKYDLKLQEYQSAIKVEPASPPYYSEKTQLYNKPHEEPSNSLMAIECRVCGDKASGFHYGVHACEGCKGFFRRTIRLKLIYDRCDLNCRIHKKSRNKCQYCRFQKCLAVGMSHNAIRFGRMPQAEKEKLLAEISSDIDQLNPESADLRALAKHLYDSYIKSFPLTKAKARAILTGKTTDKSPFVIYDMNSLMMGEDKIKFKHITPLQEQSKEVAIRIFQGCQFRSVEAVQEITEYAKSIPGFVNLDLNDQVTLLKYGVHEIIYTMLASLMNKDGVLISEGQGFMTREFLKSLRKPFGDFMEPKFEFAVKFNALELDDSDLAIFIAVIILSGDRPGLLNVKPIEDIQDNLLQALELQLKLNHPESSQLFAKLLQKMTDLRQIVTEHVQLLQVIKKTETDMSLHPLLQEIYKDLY

[3] = target: T3, Peroxisome proliferator-activated receptor delta (Homo sapiens) (UniProt Q03181); assay: Displacement of Fluormone Pan-PPAR Green from GST-tagged human PPAR-delta ligand binding domain at 10 uM by LanthaScreen TR-FRET competitive binding assay; outline: as §1
T3 sequence (whole entry): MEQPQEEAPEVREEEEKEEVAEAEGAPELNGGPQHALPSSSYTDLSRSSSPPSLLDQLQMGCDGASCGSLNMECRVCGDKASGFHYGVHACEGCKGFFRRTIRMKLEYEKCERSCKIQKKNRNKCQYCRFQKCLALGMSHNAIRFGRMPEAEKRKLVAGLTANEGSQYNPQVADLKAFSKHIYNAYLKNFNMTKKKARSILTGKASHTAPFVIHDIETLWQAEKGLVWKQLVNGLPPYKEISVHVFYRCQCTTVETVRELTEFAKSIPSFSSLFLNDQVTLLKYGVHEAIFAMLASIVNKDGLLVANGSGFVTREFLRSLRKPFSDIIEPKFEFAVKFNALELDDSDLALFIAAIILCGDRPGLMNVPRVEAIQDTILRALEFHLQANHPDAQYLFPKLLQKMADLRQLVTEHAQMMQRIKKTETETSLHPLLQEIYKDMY

[4] = target: T4, Peroxisome proliferator-activated receptor gamma (Homo sapiens, UniProt P37231); assay: Displacement of [3H]rosiglitazone from human PPAR-gamma incubated for 1 day by radioligand binding assay
T4 sequence (P37231 whole entry): T2 sequence (whole entry)

[5] = target: T4, Peroxisome proliferator-activated receptor gamma; assay: Agonist activity at PPAR-gamma in human BMMSC cells assessed as induction of adiponectin production in presence of IDX adipogenic induction medium and measured on day 5 by ELISA; type: cell-based
[6] = target: T2, Peroxisome proliferator-activated receptor gamma (Homo sapiens); assay: Partial agonist activity at PPAR-gamma in human BMMSC cells assessed as inhibition of pioglitazone-induced adiponectin production at 1 to 10 uM in presence of IDX adipogenic induction medium and pioglitazone and measured on day 5 by ELISA; type: cell-based; details: filed as partial agonist, dose 1-10 µM, time 5.0 day
Outline: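 Human bone marrow MSCs grown in DMEM (1 g/L glucose), 10% FBS, 1% pen-strep. Adipogenesis induced in DMEM (4.5 g/L glucose), 10% FBS, insulin, dexamethasone, IBMX, with compounds co-added alongside pioglitazone. Supernatants collected on day 5; adiponectin quantified by ELISA. Mean ± SD, n = 3.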

[7] = target: T2, Peroxisome proliferator-activated receptor gamma (Homo sapiens); assay: Displacement of [3H]rosiglitazone from human PPAR-gamma at 30 uM incubated for 1 day by radioligand binding assay; details: filed as agonist

Structure (SMILES) | Activity [1] | Activity ([2]; filed as agonist) | Activity [3] | Ki [4] | EC50 [5] | Activity [6] | Activity ([2]; filed as partial agonist) | Activity [7]
CCCCC/C=C1/C(=O)O[C@@H](C)[C@@H]1O | inactive | Active | inactive | – | – | – | – | –
CCCCCCCCCCC/C=C1/C(=O)O[C@@H](C)[C@H]1O | inactive | Active | inactive | – | – | – | – | –
CCCCCCCCCCCCC/C=C1/C(=O)O[C@@H](C)[C@H]1O | inactive | – | inactive | 9.2 µM | > 30 µM | Dose-Dependent Effect | Active | –
CCCCC/C=C1/C(=O)O[C@@H](C)[C@H]1O | inactive | Active | inactive | – | – | – | – | –
CCCCCCCCC/C=C1/C(=O)O[C@@H](C)[C@H]1O | inactive | Active | inactive | – | – | – | – | –
CCCCCCCCCCCCC/C=C1/C(=O)O[C@@H](C)[C@@H]1O | inactive | Active | inactive | 1.9 µM | > 30 µM | – | – | –
CCCCCCCCCC/C=C1/C(=O)O[C@@H](C)[C@H]1O | inactive | Active | inactive | – | – | – | – | –
CCCC=C1C(=O)O[C@@H](C)[C@@H]1O | inactive | Active | inactive | 22 µM | 19 µM | – | – | –
CCC/C=C1/C(=O)O[C@@H](C)[C@H]1O | inactive | Active | inactive | > 30 µM | 25.3 µM | – | – | 48.5%
CCCCCCCC/C=C1/C(=O)O[C@@H](C)[C@H]1O | inactive | Active | inactive | – | – | – | – | –
CCCCCCCCCCCC/C=C1/C(=O)O[C@@H](C)[C@H]1O | inactive | Active | inactive | – | – | – | – | –
CCCCCCC/C=C1/C(=O)O[C@@H](C)[C@H]1O | inactive | Active | inactive | – | – | – | – | –
